By IC50 is commonly meant the point on the concentration scale where inhibition reaches its midpoint. A word on the GI50: it is the concentration at which growth is held to half of that of the control. A lower GI50 goes with more potent growth inhibition.

The structures appear in SMILES notation. Some results are limits rather than exact numbers.

This is an account of results in ChEMBL document CHEMBL1132256, “Structure-activity relationships for substituted bis(acridine-4-carboxamides): a new class of anticancer agents” (J Med Chem, 1999).

For assay [1], the system named is Lewis lung carcinoma cell line. The assay is described as follows: Inhibitory activity of tested against Murine Lewis lung carcinoma. Particulars: Mus musculus. It counts as functional, cell-based. The procedure, abridged:
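Lewis lung carcinoma (LLTC) cells at 10^3 cells/well, 4-day continuous drug exposure, growth read by sulforhodamine assay. IC50 (nM) = concentration giving 50% of control cell number. Duplicate independent assays, CV ca. 25%.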

Another assay concerns HCT-116. Put plainly: inhibitory activity against colon HCT116 cell line. It counts as functional. The conditions noted are these: Homo sapiens. In a few lines:
(§1)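 Tested in the NCI human cell line panel. GI50 = drug concentration (nM) giving growth inhibition to 50% of controls; values below 10 nM were taken as 10 nM in calculations.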

Another assay concerns SK-OV-3. Put plainly: inhibitory activity against ovarian carcinoma SKOV3 cell line. It counts as functional. The conditions noted are these: Homo sapiens. In a few lines:
as §1

For a further assay, the system named is NCI/ADR-RES. The assay is described as follows: inhibitory activity against multi drug resistant NCI/ADR cell line. Particulars: Homo sapiens. The class given is functional. The procedure, abridged:
as §1

In assay [2] the test system is Jurkat. Put plainly: Ratio of inhibitory activity against doxorubicin resistant jurkat cells to inhibitory activity against wild type human jurkat cells. It counts as functional. In a few lines: (§2)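 Wild-type Jurkat (JLC) and its amsacrine-resistant (JLA) or doxorubicin-resistant (JLD) sublines each seeded at 3.75 × 10^3 cells/well, 4 days with drug, sulforhodamine read-out. IC50 (nM) for 50% of control cell number; ratio = resistant-line IC50 divided by JLC IC50. Duplicate assays, CV ca. 25%.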

Assay [3] concerns Jurkat. The assay is described as follows: Ratio of inhibitory activity against amsacrine resistant jurkat cells to inhibitory activity against wild type human jurkat cells. The class given is functional. In a few lines:
as §2

The test system of the next assay is CAKI-1. The assay is described as follows: inhibitory activity against renal tumor […] cell line. It counts as functional. Particulars: Homo sapiens. In a few lines: as §1
For the next assay, the system named is P388. Put plainly: Inhibitory activity against Murine […]. The class given is functional, cell-based. The conditions noted are these: Mus musculus. In a few lines:
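Murine P388 leukemia cells seeded at 4.5 × 10^3 cells/well, cultured 3 days with drug; growth measured by [3H]TdR uptake. IC50 = drug concentration (nM) reducing cell number to 50% of controls. Independent assays in duplicate, CV ca. 25%.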

The subject of another assay is HT-29. Put plainly: inhibitory activity against colon HT-29 cell line. The class given is functional. The conditions noted are these: Homo sapiens. The procedure, abridged: as §1
The test system of the next assay is MCF7. The assay is described as follows: inhibitory activity against multi drug resistant MCF cell line. It counts as functional. The conditions noted are these: Homo sapiens, in the assay text read “MCF7 cell line” for “multi drug resistant MCF cell line”. In a few lines: as §1
In assay [4] the test system is Jurkat. The assay is described as follows: Concentration required to inhibit 50% growth of human Jurkat cells. The class given is functional, cell-based. In a few lines: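 Jurkat leukemia (JLC) cells seeded at 3.75 × 10^3 cells/well and exposed to drug for 4 days; growth measured by sulforhodamine assay. IC50 = drug concentration (nM) reducing cell number to 50% of control cultures. Independent assays in duplicate, coefficients of variation ca. 25%.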

As for `CN(CCCNC(=O)c1cccc2cc3cccc(-c4ccccc4)c3nc12)CCCNC(=O)c1cccc2cc3cccc(-c4ccccc4)c3nc12`, the concentration for half-maximal inhibition (IC50) is 1.08 µM in assay [1], 1.23 µM in the assay on P388 and 2.54 µM in the assay with Jurkat [4]. The GI50 with HCT-116 amounted to 5.06 µM; in the assay on SK-OV-3, 12 µM; in the assay on NCI/ADR-RES, 1.79 µM; in the assay with CAKI-1, 12 µM; with HT-29, 1.62 µM; in the assay on MCF7, 1.02 µM. In addition, the Ratio was determined as 0.8 in the assay with Jurkat [2] and 0.5 with Jurkat [3].

Turning to `Cc1ccc2cc3ccccc3nc2c1C(=O)NCCCN(C)CCCNC(=O)c1c(C)ccc2cc3ccccc3nc12`, the IC50 in [1] worked out at 2.4 µM; in the assay on P388, 3.5 µM; in the assay on Jurkat [4], 1.29 µM. The GI50 with HCT-116 was determined as 0.446 µM; with SK-OV-3, 13 µM; in the assay on NCI/ADR-RES, 16 µM; in the assay with CAKI-1, 6.36 µM; in the assay on HT-29, 1.43 µM; in the assay on MCF7 it was 3.03 µM. The figures for the Ratio in the assay on Jurkat [2] and with Jurkat [3] were 1 and 0.9, respectively.

Consider `CN(CCCNC(=O)c1cccc2cc3c(Cl)cccc3nc12)CCCNC(=O)c1cccc2cc3c(Cl)cccc3nc12`, for which the half-maximal inhibitory concentration (IC50) in [1] stood at 0.123 µM; with P388 it was 0.75 µM; in the assay on Jurkat [4], 0.238 µM. Also, the 50% growth inhibitory concentration (GI50) with HCT-116 worked out at 0.216 µM; in the assay with SK-OV-3 it was 1.07 µM; in the assay on NCI/ADR-RES it was 0.624 µM; in the assay with CAKI-1, 0.45 µM; with HT-29 it was 0.12 µM; in the assay with MCF7, 0.614 µM. The Ratio with Jurkat [2] is recorded as 1.2; in the assay with Jurkat [3], 0.8.

As to `Cc1ccc(C(=O)NCCCN(C)CCCNC(=O)c2ccc(C)c3cc4ccccc4nc23)c2nc3ccccc3cc12`, the IC50 was 0.014 µM in assay [1], 0.17 µM with P388 and 0.041 µM with Jurkat [4]. The 50% growth inhibitory concentration (GI50) with HCT-116 is less than 0.01 µM; in the assay on SK-OV-3 it was 1.17 µM; in the assay with NCI/ADR-RES, 0.077 µM; with CAKI-1, 0.042 µM; with HT-29 it was less than 0.01 µM; in the assay with MCF7, 0.054 µM. Moreover, the Ratio in the assay on Jurkat [2] was determined as 1; with Jurkat [3], 0.6.

Consider `CN(CCCNC(=O)c1cccc2cc3cccc(C(F)(F)F)c3nc12)CCCNC(=O)c1cccc2cc3cccc(C(F)(F)F)c3nc12`, for which the figures for the half-inhibitory concentration (IC50) (in assay [1]; with P388; in the assay with Jurkat [4]) were 0.039 µM, 0.24 µM and 0.115 µM, respectively. The GI50 came out at 0.032 µM with HCT-116; 1.26 µM with SK-OV-3; 1.29 µM in the assay with NCI/ADR-RES; 0.6 µM with CAKI-1; 0.033 µM in the assay with HT-29; 0.079 µM in the assay on MCF7. In addition, the Ratio is 1.1 in the assay on Jurkat [2] and 0.85 in the assay on Jurkat [3].

Regarding `CN(CCCNC(=O)c1cccc2cc3cccc(Cl)c3nc12)CCCNC(=O)c1cccc2cc3cccc(Cl)c3nc12`, the IC50 in [1] was 0.008 µM; with P388, 0.046 µM; in the assay with Jurkat [4], 0.033 µM. Besides, the concentration for 50% growth inhibition (GI50) stood at 0.014 µM in the assay with HCT-116; 12 µM in the assay with SK-OV-3; 1.2 µM in the assay with NCI/ADR-RES; 0.0959 µM in the assay on CAKI-1; 0.031 µM with HT-29; 0.167 µM in the assay with MCF7. Also, the Ratio in the assay with Jurkat [2] is given as 1; in the assay with Jurkat [3], 0.55.

For `CN(CCCNC(=O)c1cccc2cc3ccc(Cl)cc3nc12)CCCNC(=O)c1cccc2cc3ccc(Cl)cc3nc12`, the results for the 50% inhibitory concentration (IC50) (in assay [1]; in the assay on P388; in the assay on Jurkat [4]) were 0.013 µM, 0.066 µM and 0.051 µM, respectively. The GI50 in the assay with HCT-116 was less than 0.01 µM; in the assay with SK-OV-3 it was 11 µM; in the assay with NCI/ADR-RES, 0.274 µM; with CAKI-1 it was less than 0.01 µM; with HT-29, less than 0.01 µM; with MCF7, 0.013 µM. The values for the Ratio with Jurkat [2] and with Jurkat [3] were 0.9 and 0.5, respectively.

With `CN(CCCNC(=O)c1cccc2cc3cccc(F)c3nc12)CCCNC(=O)c1cccc2cc3cccc(F)c3nc12`, the IC50 in [1] turned out to be 0.035 µM; in the assay on P388, 0.016 µM; in the assay with Jurkat [4] it was 0.049 µM. Moreover, the GI50 in the assay with HCT-116 was less than 0.01 µM; in the assay on SK-OV-3 it was 0.845 µM; in the assay on NCI/ADR-RES, 0.093 µM; in the assay with CAKI-1, 0.034 µM; with HT-29, less than 0.01 µM; with MCF7 it was less than 0.01 µM. The values for the Ratio with Jurkat [2] and with Jurkat [3] were 0.9 and 0.6, respectively.

Turning to `CN(CCCNC(=O)c1cccc2cc3ccccc3nc12)CCCNC(=O)c1cccc2cc3ccccc3nc12`, the values for the half-maximal inhibitory concentration (IC50) (in assay [1]; with P388; with Jurkat [4]) were 0.03 µM, 0.13 µM and 0.11 µM, respectively. For the same compound, the 50% growth inhibitory concentration (GI50) in the assay on HCT-116 is less than 0.01 µM; with SK-OV-3, 8.57 µM; in the assay with NCI/ADR-RES it was 0.408 µM; in the assay on CAKI-1, 0.014 µM; in the assay with HT-29, less than 0.01 µM; in the assay with MCF7 it was 0.024 µM. In addition, the Ratio was 0.8 with Jurkat [2] and 0.7 in the assay with Jurkat [3].
